Assay results: ChEMBL document CHEMBL1126128, “Nonprostanoid prostacyclin mimetics. 3. Structural variations of the diphenyl heterocycle moiety” (J Med Chem, 1992)

Assay: Compound was tested for inhibition of ADP-induced aggregation of blood platelets in human platelet rich plasma at <80 uM concentration
Assay type: functional
Conditions: not given
Outline: (§1)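 Human platelet-rich plasma with aggregation triggered by ADP and followed by aggregometry. Each test acid was run at one stated upper concentration, and the read-out is percent inhibition of aggregation at that concentration. Each value is from a single experiment or is the mean of duplicate determinations.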

SMILES | Inhibition [%]
O=C(O)CCCOc1cccc(-n2cnc(-c3ccccc3)c2-c2ccccc2)c1 | 57

Assay: Compound was tested for inhibition of ADP-induced aggregation of blood platelets in human platelet rich plasma at >32 uM concentration
Assay type: functional
Conditions: not given
Outline: as §1

SMILES | Inhibition [%]
O=C(O)CCCCOc1cccc(-n2cnc(-c3ccccc3)c2-c2ccccc2)c1 | 23

Assay: Compound was tested for inhibition of ADP-induced aggregation of blood platelets in human platelet rich plasma at >60 uM concentration
Assay type: functional
Conditions: not given
Outline: as §1

SMILES | Inhibition [%]
O=C(O)COc1cccc(CCc2nc(-c3ccc(C(F)(F)F)cc3)c(-c3ccc(C(F)(F)F)cc3)o2)c1 | 1

Assay: Compound was tested for inhibition of ADP-induced aggregation of blood platelets in human platelet rich plasma at >65 uM concentration
Assay type: functional
Conditions: not given
Outline: as §1

SMILES | Inhibition [%]
CSc1ccc(-c2nc(CCc3cccc(OCC(=O)O)c3)oc2-c2ccc(SC)cc2)cc1 | 32

Assay: Compound was tested for inhibition of ADP-induced aggregation of blood platelets in human platelet rich plasma at >68 uM concentration
Assay type: functional
Conditions: not given
Outline: as §1

SMILES | Inhibition [%]
O=C(O)COc1cccc(CCc2nc(-c3cccc(Cl)c3)c(-c3cccc(Cl)c3)o2)c1 | 0

Assay: Compound was tested for inhibition of ADP-induced aggregation of blood platelets in human platelet rich plasma at >75 uM concentration
Assay type: functional
Conditions: not given
Outline: as §1

SMILES | Inhibition [%]
Cc1cccc(-c2nc(CCc3cccc(OCC(=O)O)c3)oc2-c2cccc(C)c2)c1 | 30

Assay: Compound was tested for inhibition of ADP-induced aggregation of blood platelets in human platelet rich plasma at >78 uM concentration
Assay type: functional
Conditions: not given
Outline: as §1

SMILES | Inhibition [%]
O=C(O)COc1cccc(CCc2nc(C3CCCCC3)c(C3CCCCC3)o2)c1 | 25

Assay: Compound was tested for inhibition of ADP-induced aggregation of blood platelets in human platelet rich plasma at >82 uM concentration
Assay type: functional
Conditions: not given
Outline: as §1

SMILES | Inhibition [%]
O=C(O)COc1cccc(-n2cnc(-c3ccccc3)c2-c2ccccc2)c1 | 18

Assay: Compound was tested for inhibition of ADP-induced aggregation of blood platelets in human platelet rich plasma at >84 uM concentration
Assay type: functional
Conditions: not given
Outline: as §1

SMILES | Inhibition [%]
O=C(O)COc1ccc(-n2cnc(-c3ccccc3)c2-c2ccccc2)cc1 | 23

Assay: Inhibition of ADP-induced aggregation of human blood platelets in plasma
Assay type: functional
Conditions: not given

IC50 [µM] | SMILES
5.8 | O=C(O)CCCCCCCCn1cc(-c2ccccc2)c(-c2ccccc2)n1 [listing 1 of 2 here]

Same assay, conditions: Homo sapiens, Plasma

IC50 [µM] | SMILES
> 85 | O=C(O)CCCCCCCCn1nc(-c2ccccc2)c2ccccc2c1=O
4.5 | O=C(O)CCCCCCCCn1cc(-c2ccccc2)c(-c2ccccc2)n1 [listing 2 of 2 here]
> 81 | O=C(O)CCCCCCCCn1c(=O)c2ccccc2n(-c2ccccc2)c1=O
3.6 | O=C(O)COc1cccc(CCn2nnc(C(c3ccccc3)c3ccccc3)n2)c1
> 90 | O=C(O)CCCCCCCCN(C(=O)c1ccccc1)c1ccccc1
3.8 | O=C(O)CCCCCCCn1c(-c2ccccc2)nc(-c2ccccc2)c1-c1ccccc1
2.1 | O=C(O)COc1cccc(CCn2nc(-c3ccccc3)c(-c3ccccc3)nc2=O)c1
> 84 | O=C(O)CCCCCCCCCCN(C(=O)c1ccccc1)c1ccccc1
5 | O=C(O)COc1cccc(CCn2cnc(-c3ccccc3)c2-c2ccccc2)c1
1.57 | O=C(O)COc1cccc(CCn2nc(-c3ccccc3)n(-c3ccccc3)c2=O)c1
17.1 | O=C(O)COc1cccc(CCc2nc(-c3ccc(Cl)cc3)c(-c3ccc(Cl)cc3)o2)c1
> 75 | Cc1cccc(-c2nc(CCc3cccc(OCC(=O)O)c3)oc2-c2cccc(C)c2)c1
> 65 | O=C(O)CCCCCCCSc1nnc(-c2ccccc2)c(-c2ccccc2)c1-c1ccccc1
> 79 | O=C(O)CCCCCCCCOc1ncc(-c2ccccc2)c(-c2ccccc2)n1
29.7 | O=C(O)CCCCCCCCn1cc(-c2ccccc2)c(-c2ccccc2)nc1=O
> 78 | O=C(O)CCCCCCCCN1C(=O)NC(c2ccccc2)(c2ccccc2)C1=O
> 78 | O=C(O)COc1cccc(CCc2nc(C3CCCCC3)c(C3CCCCC3)o2)c1
12.6 | O=C(O)COc1cccc(CCc2nc(-c3ccc(Br)cc3)c(-c3ccc(Br)cc3)o2)c1
17 | O=C(O)COc1cccc(CCc2nc(-c3ccsc3)c(-c3ccsc3)o2)c1
> 82 | O=C(O)CCCCCCCCn1nccc1C(c1ccccc1)c1ccccc1
7.9 | O=C(O)CCCCCCCn1nc(-c2ccccc2)c(-c2ccccc2)nc1=O
3.04 | Cc1nc(-c2ccccc2)c(-c2ccccc2)n1CCCCCCCCC(=O)O
> 82 | O=C(O)COc1cccc(-n2cnc(-c3ccccc3)c2-c2ccccc2)c1
> 84 | O=C(O)CCCCCCCn1nc(-c2ccccc2)n(-c2ccccc2)c1=O
17.7 | O=C(O)COc1cccc(CCc2nc(-c3cccc(F)c3)c(-c3cccc(F)c3)o2)c1
> 80 | O=C(O)CCCCCCCCn1ccc(C(c2ccccc2)c2ccccc2)n1
> 65 | CSc1ccc(-c2nc(CCc3cccc(OCC(=O)O)c3)oc2-c2ccc(SC)cc2)cc1

The next lines start with the compound.

SMILES | IC50 [µM]
O=C(O)COc1cccc(CCn2ncc(-c3ccccc3)c2-c2ccccc2)c1 | 0.75
O=C(O)COc1ccc(CCc2nnc(-c3ccccc3)n2-c2ccccc2)cc1 | > 80
O=C(O)CCCCCCCc1nnc(-c2ccccc2)n1-c1ccccc1 | > 88
O=C(O)CCCOc1ccc(-n2cnc(-c3ccccc3)c2-c2ccccc2)cc1 | 29.2
O=C(O)CCCCCCCn1cc(-c2ccccc2)c(-c2ccccc2)nc1=O | 25.6
O=C(O)COc1cccc(CCc2cc(-c3ccccc3)n(C(c3ccccc3)c3ccccc3)n2)c1 | > 63
Cc1ccc(-c2nc(CCc3cccc(OCC(=O)O)c3)oc2-c2ccc(C)cc2)cc1 | 0.34
O=C(O)CCCCCCCCn1c(-c2ccccc2)nc(-c2ccccc2)c1-c1ccccc1 | 3.9
O=C(O)CCCCCCCn1nc(-c2ccccc2)c(-c2ccccc2)c(-c2ccccc2)c1=O | > 68
COc1ccc(-c2nc(CCc3cccc(OCC(=O)O)c3)oc2-c2ccc(OC)cc2)cc1 | 5.2
O=C(O)COc1cccc(CCc2nc3c4ccccc4c4ccccc4c3o2)c1 | > 20
Cc1ccccc1-c1nc(CCc2cccc(OCC(=O)O)c2)oc1-c1ccccc1C | 11.6
O=C(O)CCCCCCCCn1nc(-c2ccccc2)c(-c2ccccc2)cc1=O | 7.2
O=C(O)COc1ccc(/C=C/c2nnc(-c3ccccc3)n2-c2ccccc2)cc1 | > 80
COc1cccc(-c2nc(CCc3cccc(OCC(=O)O)c3)oc2-c2cccc(OC)c2)c1 | 7.2
Cc1nc(-c2ccccc2)c(-c2ccccc2)n1CCCCCCCC(=O)O | 4.4
O=C(O)COc1cccc(/C=C/c2nnc(-c3ccccc3)n2-c2ccccc2)c1 | 2.99
O=C(O)CCCCCCCCn1nc(-c2ccccc2)n(-c2ccccc2)c1=O | 4.1
O=C(O)COc1cccc(CCc2nc(-c3ccccc3F)c(-c3ccccc3F)o2)c1 | 1.4
O=C(O)CCCCCCCCn1cnc(-c2ccccc2)c1-c1ccccc1 | 58.4

SMILES | IC50 [µM]
O=C(O)COc1cccc(CCc2nc(-c3ccccc3)c(-c3ccccc3)s2)c1 | 0.86
O=C(O)CCCCCCCCn1cc(-c2ccccc2)c(-c2ccccc2)c1 | 10.3
O=C(O)CCCCCCCn1cc(-c2ccccc2)c(-c2ccccc2)n1 | 1.38
O=C(O)COc1cccc(CCc2nc(-c3cccc(Cl)c3)c(-c3cccc(Cl)c3)o2)c1 | > 68
O=C(O)CCCCCCCSc1nnc(-c2ccccc2)c(-c2ccccc2)n1 | > 74
O=C(O)COc1cccc(CCn2cc(-c3ccccc3)c(-c3ccccc3)n2)c1 | 0.87
O=C(O)CCCCCCCn1nc(-c2ccccc2)c2ccccc2c1=O | > 84
O=C(O)COc1cccc(CCn2nc(-c3ccccc3)c(-c3ccccc3)cc2=O)c1 | 1.9
O=C(O)COc1cccc(CCc2cc(-c3ccccc3)n(-c3ccccc3)n2)c1 | 1.67
O=C(O)CCCCCCCCn1nc(-c2ccccc2)c(-c2ccccc2)c1-c1ccccc1 | 0.4
O=C(O)CCCCCCCn1nnnc1C(c1ccccc1)c1ccccc1 | > 84
O=C(O)CCCCCCCCCc1nnc(-c2ccccc2)n1-c1ccccc1 | > 82
O=C(O)COc1cccc(CCc2nnc(-c3ccccc3)n2-c2ccccc2)c1 | 12.7
O=C(O)CCCOc1cccc(-n2cnc(-c3ccccc3)c2-c2ccccc2)c1 | < 80
O=C(O)CCCCCCCCn1nnnc1C(c1ccccc1)c1ccccc1 | > 81
O=C(O)CCCCCCCn1c(C(F)(F)F)nc(-c2ccccc2)c1-c1ccccc1 | 4.64
O=C(O)COc1cccc(CCc2nc(-c3cccs3)c(-c3cccs3)o2)c1 | 7.4
O=C(O)CCCCCCCCc1nnc(-c2ccccc2)n1-c1ccccc1 | > 85
O=C(O)COc1cccc(Cn2cnc(-c3ccccc3)c2-c2ccccc2)c1 | > 82
O=C(O)CCCCCCCOc1ncc(-c2ccccc2)c(-c2ccccc2)n1 | 35.9

SMILES | IC50 [µM]
O=C(O)CCCCCCCCn1nc(-c2ccccc2)c(-c2ccccc2)nc1=O | 4.9
O=C(O)COc1cccc(CCc2nc(-c3ccc(C(F)(F)F)cc3)c(-c3ccc(C(F)(F)F)cc3)o2)c1 | > 60
O=C(O)CCCCOc1cccc(-n2cnc(-c3ccccc3)c2-c2ccccc2)c1 | > 32
O=C(O)COc1cccc(CCn2nc(-c3ccccc3)c(-c3ccccc3)c2-c2ccccc2)c1 | 24.5
O=C(O)CCCCCCCCN1C(=O)C(c2ccccc2)N(c2ccccc2)C1=O (stereo not drawn) | 29.4
O=C(O)CCCCCCCn1nc(-c2ccccc2)c(-c2ccccc2)cc1=O | 4.1
O=C(O)CCCCOc1ccc(-n2cnc(-c3ccccc3)c2-c2ccccc2)cc1 | > 76
O=C(O)CCCCCCCn1cnc(-c2ccccc2)c1-c1ccccc1 | 8.19
CCc1ccc(-c2nc(CCc3cccc(OCC(=O)O)c3)oc2-c2ccc(CC)cc2)cc1 | 28.3
O=C(O)CCCCCCCCc1nc(-c2ccccc2)c(-c2ccccc2)o1 | 6.6
O=C(O)CCCCCCCCn1nc(-c2ccccc2)c(-c2ccccc2)c(-c2ccccc2)c1=O | > 67
O=C(O)CCCCCCCCn1nnc(C(c2ccccc2)c2ccccc2)n1 | 10.7
O=C(O)COc1cccc(CCc2nc(-c3ccc(F)cc3)c(-c3ccc(F)cc3)o2)c1 | 4.8
O=C(O)COc1cccc(CCc2nc(-c3ccccc3)c(-c3ccccc3)[nH]2)c1 | 2.88
O=C(O)COc1cccc(CCC(=O)NCC(c2ccccc2)c2ccccc2)c1 | > 79
O=C(O)CCCCCCCSc1cc(-c2ccccc2)c(-c2ccccc2)nn1 | > 78
O=C(O)CCCCCCCn1nnc(C(c2ccccc2)c2ccccc2)n1 | 7.9
O=C(O)COc1ccc(-n2cnc(-c3ccccc3)c2-c2ccccc2)cc1 | > 84
O=C(O)COc1cccc(CCC(=O)NC(c2ccccc2)c2ccccc2)c1 | > 82

Assay: Compound was tested for inhibition of ADP-induced aggregation of blood platelets in human platelet rich plasma at 20 uM concentration
Assay type: functional
Conditions: not given
Outline: as §1

SMILES | inhibition at 20 µM [%]
O=C(O)COc1cccc(CCc2nc3c4ccccc4c4ccccc4c3o2)c1 | 0

Assay: Compound was tested for inhibition of ADP-induced aggregation of blood platelets in human platelet rich plasma at >76 uM concentration
Assay type: functional
Conditions: not given
Outline: as §1

SMILES | Inhibition [%]
O=C(O)CCCCOc1ccc(-n2cnc(-c3ccccc3)c2-c2ccccc2)cc1 | 31
